The nature of data set [1]: Selective index, ratio of IC50 for human K562 cells to EC50 for inhibition of P-gp in human K562/A02 cells assessed as potentiation of doxorubicin-induced cytotoxicity. The gist of the method: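 Reversal EC50 is the modulator concentration that halves the DOX IC50 in K562/A02 cells, from % DOX IC50 plotted against log modulator concentration. The index divides the MTT IC50 in K562, K562/A02 or HUVEC cells by this EC50.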

The species entered for data set [2] is Homo sapiens. The experiment in a line: Inhibition of P-gp in human K562/A02 cells assessed as potentiation of doxorubicin-induced cytotoxicity at 1 uM preincubated for 24 hrs followed by compound washout for 24 hrs and subsequent doxorubicin addition measured after 48 hrs by MTT assay. Type of data set: cell-based. The gist of the method:
(§1)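 K562/A02 cells (1×10^4 cells per well) were preincubated 24 h with modulator (1.0 μM or 5.0 μM) or PBS. Cells were washed 0 or 3 times with medium and held for 0, 6, 12 or 24 h. A DOX concentration series was then added for 48 h, and viability was read by MTT. Triplicate determinations.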

The species entered for data set [3] is Homo sapiens. In words: Inhibition of P-gp in human K562/A02 cells assessed as accumulation of doxorubicin at 0.1 uM to 5.0 uM after 150 mins by fluorescence spectrophotometric analysis. Type of data set: cell-based. The gist of the method:
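K562/A02 cells (4×10^5) were incubated 150 min at 37 °C with 20.0 μM DOX plus modulator at various concentrations, with 0.1% DMSO as negative control. Cells were washed with cold PBS and lysed in HCl/Triton X-100/isopropanol. DOX fluorescence was read at ex 460 / em 587 nm. Mean ± SD, n = 3.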

The species named for data set [4] is Homo sapiens. The experiment in a line: Inhibition of ATPase activity in human P-gp membrane fraction at 0.5 uM in presence of ATP after 1 hr by luciferase […]. Type of data set: cell membranes. The method, boiled down:
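Human P-gp membrane fraction (~25 μg) was incubated with compound at 0.5, 5.0 or 50.0 μM in 0.5% DMSO, with a 100 μM sodium vanadate reference. Reaction was started with 5.0 mM MgATP, 1 h at 37 °C. Remaining ATP was read by luciferase luminescence after 20 min at room temperature, relative to vanadate. n = 3.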

In a further data set the test system is K562/A02. The experiment in a line: Effect on ABCB1 expression in human K562/A02 cells at 0.1 uM to 2.0 uM after 72 hrs by Western blot analysis. Type of data set: functional, cell-based. The method, boiled down: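 K562/A02 cells were treated 72 h with compound at 0.1, 0.5 or 2.0 μM and lysed in RIPA/PMSF. Lysate (100 μg) was run on gradient SDS-PAGE and probed with anti-ABCB1, with β-tubulin loading control and ECL detection. Expression is given as the ABCB1/β-tubulin band-intensity ratio.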

The nature of data set [5]: Plasma clearance in Sprague-Dawley rat at 10 mg/kg, po measured after 24 hrs by LC-MS/MS analysis. Type of data set: ADME, organism-based. The method, boiled down:
(§2)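 Male Sprague-Dawley rats, n = 3 per group, given drug in Tween-80/ethanol/saline (5:10:85, v/v) at 10 mg/kg p.o. or 5 mg/kg i.v. Retro-orbital blood was taken at 5 min to 24 h, and plasma separated at 900g. Samples were spiked with internal standard, methanol-precipitated and quantified by LC-MS/MS. F = (AUCpo/AUCiv)×(dose iv/dose po)×100%.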

Data set [6] is described as follows: Plasma clearance in Sprague-Dawley rat at 5 mg/kg, iv measured after 24 hrs by LC-MS/MS analysis. Type of data set: ADME, organism-based. The gist of the method:
as §2

The nature of data set [7]: Oral bioavailability in Sprague-Dawley rat plasma at 10 mg/kg measured after 24 hrs by LC-MS/MS analysis. Type of data set: ADME, organism-based. The method, boiled down: as §2
Data set [8] in a line: Bioavailability in Sprague-Dawley rat plasma at 5 mg/kg, iv measured after 24 hrs by LC-MS/MS analysis. Type of data set: ADME, organism-based. The gist of the method:
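Bioavailability was calculated as (AUCpo/AUCiv)×(dose iv/dose po)×100% from male SD rats (n = 3) dosed 5 mg/kg i.v. or 10 mg/kg p.o. in Tween-80/ethanol/saline (5:10:85). Plasma sampled 5 min–24 h was analysed by LC-MS/MS.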

The species named for data set [9] is Homo sapiens. In words: Inhibition of P-gp in human K562/A02 cells assessed as potentiation of doxorubicin-induced cytotoxicity at 1.0 uM preincubated for 24 hrs followed by doxorubicin addition measured after 48 hrs by MTT assay. Type of data set: cell-based. The method, boiled down:
as §1

Another data set has as its system Rattus norvegicus. The experiment in a line: Effect on plasma clearance of doxorubicin in Sprague-Dawley rat at 5 mg/kg, iv co-administered with doxorubicin measured after 8 hrs by LC-MS/MS analysis. Type of data set: ADME, organism-based. To be noted: in vivo. The method, boiled down:
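Male SD rats received DOX 10 mg/kg i.v. alone or with modulator 5 mg/kg i.v. Orbital blood was taken at 5 min to 8 h. Plasma DOX was measured by LC-MS/MS with DNR (0.5 μg/mL) as internal standard. Mean ± SD, n = 3.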

From ChEMBL document CHEMBL4049421, “Design, Synthesis, and Pharmacological Characterization of N-(4-(2 (6,7-Dimethoxy-3,4-dihydroisoquinolin-2(1H)yl)ethyl)phenyl)quinazolin-4-amine Derivatives: Novel Inhibitors Reversing P-Glycoprotein-Mediated Multidrug Resistance” (J Med Chem, 2017) come the findings set out here.

The source made the active and inactive calls. The rule behind the calls is not given here.

With `COc1cc2c(cc1OC)CN(CCc1ccc(Nc3nc(-c4ccncc4)nc4ccccc34)cc1)CC2`, in data set [1], the “Ratio IC50/EC50” value is reported as 75.6. Moreover, the inhibition entry in the data set filed under Homo sapiens [2], in the data set filed under Homo sapiens [3], in the data set listed under Homo sapiens [4] and in the data set listed under Homo sapiens [9] was “Active” in each case. Also, the result with K562/A02 was inactive. Besides, the CL/F in [5] was determined as 49.9 mL/min/kg. Also, the clearance in data set [6] stood at 47.8 mL/min/kg. Further, the bioavailability in [7] and in [8] was 95.3% throughout. The Activity result in the data set on Rattus norvegicus is recorded as “Non-Toxic”.
